Screens as filed in PubChem BioAssay.
An excerpt weighted towards active compounds, which were near 3.8% of everything screened.
KCNK9 inh = blocks the human KCNK9 two-pore domain potassium channel. HEK293 KCNK9, FluxOR thallium flux fluorescence; active compounds read low. B-score at 10 µM. Q9NPC2. actives 1.2% (n = 310,000);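 active means ratio B-score over 3 SD below the library mean, with starting fluorescence within 5 SD of its mean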;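 further: negative B-score means less thallium flux so channel inhibition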
KCNK3 block = human KCNK3 channel inhibition, primary screen; O14649; CHO-KCNK3 thallium flux, FluxOR fluorescence; active compounds read low; B-score at 10 µM; actives 0.84% (n = 340,000);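 active means B-score under library mean minus 4 SD, starting fluorescence ratio at most library mean plus 5 SD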;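 further: more negative B-score means stronger inhibition of thallium flux through KCNK3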
KCNQ1 inh = inhibitors of human KCNQ1 potassium channel. P51787. CHO-K1 KCNQ1, FluxOR thallium flux fluorescence; active compounds read high. B-score at 10 µM. actives 1.3% (n = 310,000). AID 2642;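 active means compounds whose thallium flux B-score, printed positive for inhibition, exceeds three library SD while starting fluorescence stays within three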;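 further: channel opened by potassium depolarization with thallium stimulus after 20 min compound exposure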
Kir21 block = Kir2.1 (mouse) channel inhibition | HEK293-Kir2.1, FluxOR thallium flux fluorescence; active compounds read low | B-score at 10 µM | actives 0.85% (n = 310,000) | AID 1672;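 active means fluorescence ratio B-score at or below minus 3 SD of library scores, with starting-brightness B-score within 2 SD, cut at about -4.2 in these data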;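 further: channel flux triggered by added potassium and thallium sulfate stimulus; B-score of peak minus minimum fluorescence over baseline after thallium stimulus; more negative B-score means stronger Kir2.1 block with less thallium influx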
Target sequence (P35561 whole entry, looked up): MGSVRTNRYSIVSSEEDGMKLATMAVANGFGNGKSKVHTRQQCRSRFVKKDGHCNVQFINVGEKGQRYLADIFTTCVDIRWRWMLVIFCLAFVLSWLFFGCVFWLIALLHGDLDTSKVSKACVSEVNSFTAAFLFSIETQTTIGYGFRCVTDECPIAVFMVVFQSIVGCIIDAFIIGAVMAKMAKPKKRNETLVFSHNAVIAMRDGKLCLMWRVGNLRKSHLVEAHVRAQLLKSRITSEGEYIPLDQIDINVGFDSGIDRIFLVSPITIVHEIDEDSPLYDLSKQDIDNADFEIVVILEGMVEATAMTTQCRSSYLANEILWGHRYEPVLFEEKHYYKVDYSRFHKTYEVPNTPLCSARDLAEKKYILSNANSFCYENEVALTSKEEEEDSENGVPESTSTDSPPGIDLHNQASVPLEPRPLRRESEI
hERG rescue = hERG (human) protection from proarrhythmic block; activation (rescue from dofetilide block), less the hit threshold, % at 10 µM; CHO-hERG, FluxOR thallium flux, dofetilide IC70 present; Q12809; actives 0.51% (n = 310,000);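 active means activation above the mean of controls blocked by dofetilide plus 5 SD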;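 further: thallium influx through hERG after potassium depolarization seen as dye fluorescence rise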
KCNQ1 pot = potentiators or activators of human KCNQ1 potassium channel | AID 2648 | P51787 | actives 0.35% (n = 310,000) | CHO-K1 KCNQ1, thallium flux FluxOR fluorescence; active compounds read high | B-score at 10 µM;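 active means fluorescence ratio B-score, a plate-corrected score, at least three library SD, with initial intensity B-score within 5 SD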
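Assay system: CHO-K1 cells stably expressing KCNQ1. Medium: assay buffer for compound exposure, DMSO matched across wells. Timing: 37 °C overnight plating, 90-min dark dye load, 20-min compound pretreatment. Signal: kinetic FluxOR fluorescence, 10 s baseline plus 110 s post-stimulus.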
Numbers stand for hits; 0 = inactive; - = no result shown.

SMILES	KCNK9 inh	KCNK3 block	KCNQ1 inh	Kir21 block	hERG rescue	KCNQ1 pot
N#CC1=C(N)C(C#N)(C#N)[C@H](c2ccoc2)[C@H]2CN(Cc3ccccc3)CC=C12	-8.78	0	0	0	0	0
CC(=O)OCc1nc2ccccc2s1	0	0	0	0	0	0
CCCCCn1c(NC(=O)c2ccco2)c(S(=O)(=O)c2ccc(C)cc2)c2nc3ccccc3nc21	0	0	10	0	0	0
Cn1c(SC/C=C/c2ccccc2)nnc1-c1cccs1	0	0	0	0	0	0
CCCCc1nc2ccccc2c(=O)n1NC(=O)c1c(O)c2c(n(CC(C)C)c1=O)CCCC2	0	0	6	0	0	0
CCOC(=O)c1cc2c(ccn2C)n1CC(=O)N(C)C	0	0	0	0	0	0
O=C(Nc1cc(Sc2nc3ccccc3s2)cc([N+](=O)[O-])c1)c1ccccc1	0	0	11	0	0	0
CC(C)c1ccc(OCC(O)CNC(C)c2ccccc2)cc1 (stereo not drawn)	0	0	0	-6	0	0
Cc1cc(O)cc2c1C(=O)/C(=C/c1ccco1)O2	0	0	11	0	0	0
COc1cccc(CC(=O)Nc2ccccc2C(=O)N2CCOCC2)c1	0	0	0	0	0	0
CCOc1ccc2c(c1)sc(N)[n+]2Cc1cc(C)cc2cccnc12	0	0	0	-4.3	0	0
COc1cc2cc(CN(Cc3cccs3)C(=S)Nc3cccc(C)c3)c(=O)[nH]c2cc1OC	0	-	7	0	0	0
CC1(N2CCCCC2)CC2(O)C(=[N+]1[O-])CCC/C2=N\O (stereo not drawn)	0	0	0	0	0	8
Cc1ccc(OCC(=O)NNC(=S)NC(=O)c2cccs2)c(C)c1	0	0	0	0	0	34
CCn1c(NCc2c[nH]c3ccccc23)nc2ccccc21	0	0	0	0	0	0
CC(OC(=O)C1CCN(c2ccc(C(F)(F)F)cn2)CC1)C(=O)NC1CCCCC1C (stereo not drawn)	-	0	-	-	-	-
Cc1ccc(S(=O)(=O)C(C)C(=O)c2ccc3c(c2)OCCO3)cc1 (stereo not drawn)	0	0	0	-4.27	0	0
CN(Cc1ccccc1)C(=O)COC(=O)CN1C(=O)c2ccccc2C1=O	-	0	-	-	-	-
CC(NC(=O)c1ccc(Br)cc1)c1ccc2c(c1)CCCC2 (stereo not drawn)	0	0	0	0	7.8	0
Cc1cc(NC(=O)Nc2cccc(C(F)(F)F)c2)n(C)n1	0	0	6	0	0	0
Cc1ccc(NS(=O)(=O)c2cc([N+](=O)[O-])ccc2NNC(=S)Nc2cccc(Cl)c2)c(C)c1	0	0	6	0	0	0
Cc1ccc(NC(=O)CSCC(=O)Nc2ccccc2C(=O)N2CCCCC2)cc1	0	0	0	0	0	0
O=C(NC(=S)Nc1nc2c(ccc3ccccc32)s1)c1cccs1	0	0	0	0	0	9
COc1ccc(CNC(=S)Nc2cccc(F)c2)cc1	0	0	0	0	0	0
COc1cccc2[nH]c3c(N4CCc5ccccc5C4)ncnc3c12	0	-	0	0	0	0
SMILES	KCNK9 inh	KCNK3 block	KCNQ1 inh	Kir21 block	hERG rescue	KCNQ1 pot
COc1ccc(-c2csc(NC(=S)NC(=O)c3ccco3)n2)cc1	0	0	0	0	0	8
NNC(=O)c1[nH]c2ccc([N+](=O)[O-])cc2c1-c1ccccc1	0	0	0	0	0	0
CCN(CC)C(=O)Cn1cc(C(=O)C(=O)N2CC=C(c3ccccc3)CC2)c2ccccc21	0	0	0	0	38	0
COc1ccc(C(C)=O)cc1COc1cccc2c1OC(C)(C)C2	0	0	0	-5	0	0
O=C(O)C(Cc1ccccc1)N1C(=O)c2c(Cl)c(Cl)c(Cl)c(Cl)c2C1=O (stereo not drawn)	0	0	6	0	0	0
Cc1cc(C)c2nc(N3CCCC(C(=O)NC4CCCC4)C3)sc2c1 (stereo not drawn)	0	0	0	0	0	0
COCCN(C(=O)COc1ccccc1C#N)c1c(N)n(Cc2ccccc2)c(=O)[nH]c1=O	0	0	0	0	0	0
CN(c1ccccc1)S(=O)(=O)c1ccc(Cl)c(C(=O)Nc2ccncc2)c1	-	0	-	-	-	-
N#C/C(=C\c1ccncc1)C(=O)Nc1ccc(C(=O)O)cc1	0	0	0	0	0	0
O=S(=O)(NCCc1cn2ccccc2n1)c1ccc(-c2ccccc2)cc1	0	0	0	-4.2	0	0
CCOc1ccc(C(=O)N2CCN(CC(=O)N3CCCC3)CC2)cc1OCC	-	0	-	-	-	-
Cc1csc(NC(=O)C(C)Oc2ccc(Br)cc2)n1 (stereo not drawn)	0	0	0	-4.96	0	0
CC1(c2ccccc2)NC(=O)N(CC(=O)Nc2ccc(C(N)=O)cc2)C1=O (stereo not drawn)	0	0	0	0	0	0
CCSc1nnc(NC(=O)CSc2nc3c(c(=O)n2CCOC)SC(C)C3)s1 (stereo not drawn)	0	0	0	0	0	0
CCCCn1c(NC(=O)c2ccco2)c(S(=O)(=O)c2ccc(C)cc2)c2nc3ccccc3nc21	0	0	0	0	0	0
CC(=O)Nc1cccc(C(=O)/C=C/c2ccc(Br)cc2)c1	0	0	0	-5.97	0	0
COc1ccccc1-n1c(-c2ccccc2)c[nH]c1=S	0	0	0	0	0	0
CNCCCC1Sc2ccccc2Oc2ccccc21 (stereo not drawn)	0	0	0	-5.99	0	0
CC(=O)Nc1ccc(OCC(O)Cn2nc(C)nc2C)cc1 (stereo not drawn)	0	0	0	0	5.5	0
CC1=C(SCc2ccccc2)C(=O)c2ccccc2C1=O	-	0	-	-	-	-
COc1ccc(/C=N/N2C(=O)c3ccccc3C2=O)cc1	0	0	0	0	0	0
Cn1c2ccccc2c(=O)c2ccc(NCCc3cccs3)cc21	-	-9.11	-	-	-	-
CC1c2cc3c(cc2CCN1C(=O)c1ccc(C(F)(F)F)cc1)OCCCO3 (stereo not drawn)	-6.9	0	0	0	0	0
CCOc1cccc(CNc2ccc(O)cc2)c1OCc1ccc(Cl)cc1Cl	0	0	0	0	0	0
Cc1sc(NC(=O)CN(Cc2ccccc2)C(=O)C2CC2)c(C(N)=O)c1C	0	0	0	0	0	0
CNC(=S)N1CCn2cccc2C1c1cc(OC)c(OC)c(OC)c1 (stereo not drawn)	0	0	0	0	0	0
C=CCNC(=S)Nc1sc2c(c1C(=O)OCC)CC(C)(CC)OC2 (stereo not drawn)	0	0	0	0	9.4	22
